ChEMBL document CHEMBL4725483, “Simultaneous Inhibition of SIRT2 Deacetylase and Defatty-Acylase Activities via a PROTAC Strategy” (ACS Med Chem Lett, 2020)
pIC50: −log10 of the molar value. Activity calls are given as the source filed them. The calls are words filed in the database; no cut-off is given here.

Columns and labels:
[1] = biological target: T1, Protein cereblon/NAD-dependent protein deacetylase sirtuin-2 (Homo sapiens) (UniProt Q8IXJ6+Q96SW2); assay: Protac activity at CRBN/SIRT2 in human HEK293T cells assessed as abundance ratio at 5 uM incubated for 16 hrs by TMT global proteomics assay relative to DMSO; type: cell-based; settings: HEK-293T
Procedure, shortened: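 HEK 293T cells were treated for 16 h. Global proteome was quantified by Tandem Mass Tag labelling. The abundance ratio of each sirtuin was taken against DMSO-treated cells.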

[2] = biological target: T2, NAD-dependent protein deacetylase sirtuin-3, mitochondrial (Homo sapiens, UniProt Q9NTG7); assay: Inhibition of human SIRT3 deacetylation activity using H3K9Ac as substrate preincubated for 15 mins in presence of NAD+ followed by substrate addition by HPLC analysis
T2 sequence (Q9NTG7 whole entry): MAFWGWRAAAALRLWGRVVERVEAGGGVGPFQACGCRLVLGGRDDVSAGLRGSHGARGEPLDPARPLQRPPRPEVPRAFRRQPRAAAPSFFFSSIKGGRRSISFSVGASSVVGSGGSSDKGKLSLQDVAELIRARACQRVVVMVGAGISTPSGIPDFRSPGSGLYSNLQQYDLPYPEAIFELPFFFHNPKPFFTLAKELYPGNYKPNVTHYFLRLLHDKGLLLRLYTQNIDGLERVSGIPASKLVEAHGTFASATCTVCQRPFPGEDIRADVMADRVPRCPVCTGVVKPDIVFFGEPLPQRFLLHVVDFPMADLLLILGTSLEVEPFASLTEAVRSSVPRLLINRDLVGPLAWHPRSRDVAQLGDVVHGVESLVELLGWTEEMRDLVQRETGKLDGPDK
Procedure, shortened: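 In vitro sirtuin reaction mixture with compound at a range of concentrations. Compound was preincubated with NAD+ and the enzyme before the substrate peptide was added. IC50 taken from the concentration series.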

[3] = biological target: T1, Protein cereblon/NAD-dependent protein deacetylase sirtuin-2 (Homo sapiens); assay: Protac activity at CRBN/SIRT2 in human HEK293T cells stably expressing flag-tagged K-Ras4a-G12V assessed as inhibition of SIRT2 defatty-acylation at 1 uM incubated for 48 hrs by immunoblot analysis; type: cell-based; settings: HEK-293T
Procedure, shortened: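 HEK 293T cells stably overexpressing Flag-tagged K-Ras4a-G12V (confirmed by pan-Ras blot) were exposed to 1 μM compound for 48 h. SIRT1, SIRT2 and SIRT3 levels were then read by immunoblot.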

T1 sequence (Q8IXJ6 whole entry, looked up): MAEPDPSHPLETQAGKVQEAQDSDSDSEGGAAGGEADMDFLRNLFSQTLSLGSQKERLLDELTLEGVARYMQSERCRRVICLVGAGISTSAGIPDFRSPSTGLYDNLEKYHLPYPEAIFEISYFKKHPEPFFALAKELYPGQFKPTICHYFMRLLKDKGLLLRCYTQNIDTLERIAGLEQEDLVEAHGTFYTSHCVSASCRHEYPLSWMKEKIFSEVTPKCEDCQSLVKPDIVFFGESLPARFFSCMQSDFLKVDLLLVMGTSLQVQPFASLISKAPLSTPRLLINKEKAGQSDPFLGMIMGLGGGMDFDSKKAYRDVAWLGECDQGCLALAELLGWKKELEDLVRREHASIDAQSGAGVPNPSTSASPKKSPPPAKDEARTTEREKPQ
T1 sequence (Q96SW2 whole entry, looked up): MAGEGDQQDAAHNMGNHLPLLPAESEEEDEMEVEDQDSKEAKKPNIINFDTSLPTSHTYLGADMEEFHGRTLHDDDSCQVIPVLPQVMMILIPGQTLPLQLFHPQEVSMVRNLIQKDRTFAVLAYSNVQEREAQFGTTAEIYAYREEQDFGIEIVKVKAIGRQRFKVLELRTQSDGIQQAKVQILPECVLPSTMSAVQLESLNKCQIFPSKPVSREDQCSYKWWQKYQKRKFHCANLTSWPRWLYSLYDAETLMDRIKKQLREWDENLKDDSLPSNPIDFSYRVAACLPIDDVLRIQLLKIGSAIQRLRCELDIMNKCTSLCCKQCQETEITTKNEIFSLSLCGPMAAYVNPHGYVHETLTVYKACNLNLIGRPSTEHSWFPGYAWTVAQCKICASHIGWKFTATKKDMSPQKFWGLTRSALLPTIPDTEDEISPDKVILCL

CCCCCCCCCCCCCC(=S)NCCCC[C@H](NC(=O)CCOCCOCCOCCOCCNc1cccc2c1C(=O)N(C1CCC(=O)NC1=O)C2=O)C(=O)Nc1ccccc1 (stereo partly drawn)
Ratio [1]: 0.36
pIC50 [2]: < 4.08
Activity [3]: Active
